Test results reported in ChEMBL document CHEMBL4190287, “Identification of Antiangiogenic Potential and Cellular Mechanisms of Napyradiomycin A1 Isolated from the Marine-Derived Streptomyces sp. YP127” (J Nat Prod, 2017).
Activity calls are given as the source filed them. The calls are words filed in the database; no cut-off is given here.

What was measured:
HUVEC [1] = assay: Downregulation of VE-cadherin mRNA level in HUVEC at 20 uM after 24 hrs by qRT-PCR method relative to control; type: functional, Homo sapiens
Summary of the method: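 Total RNA from compound- or DMSO-treated HUVECs (24 h) extracted, cDNA made, VE-cadherin mRNA quantified by real-time PCR relative to control.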

HUVEC [2] = assay: Antiproliferative activity against HUVEC after 72 hrs by Celltiter-Glo luminescent cell viability assay; type: functional; conditions: Homo sapiens
Summary of the method: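 HUVECs seeded 2.5 × 10^3 per well, treated with compound at different concentrations; confluency imaged every 6 h over 72 h. At 72 h viable cells measured by CellTiter-Glo luminescence; GI50 calculated.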

HUVEC [3] = assay: Antiangiogenic activity in HUVEC assessed as inhibition of VEGF-induced tube formation after 24 hrs by calcein-AM dye based fluorescence assay; type: functional, cell-based; conditions: Homo sapiens
Summary of the method: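 HUVECs (passage 6–8) seeded at 6 × 10^4 cells on growth-factor-reduced Matrigel, incubated 24 h with compound at various concentrations plus 10 ng/mL recombinant human VEGF; stained 2 μg/mL Calcein AM 20 min, 37 °C, imaged. Tubes with three branch points counted; three independent experiments, mean tube numbers; IC50 from concentration–response.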

[4] = Antiproliferative activity against human BJ6 cells at 0.2 to 20 uM after 72 hrs by IncuCyte live imaging
HUVEC [5] = assay: Induction of cellular permeability in HUVEC at 20 uM by Transwell assay; type: functional, cell-based; conditions: Homo sapiens, TDE = time-dependent effect
Summary of the method: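 HUVECs (5 × 10^5 cells/well) grown 48 h on gelatin-coated Transwell inserts, then exposed to compound a further 48 h; 1 mg/mL FITC-dextran added to upper chamber and fluorescence transferred to lower chamber read on plate reader.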

HUVEC [6] = assay: Antiproliferative activity against HUVEC assessed as inhibition of Ki67 expression at 20 uM after 24 hrs by immunofluorescent microscopic analysis; type: functional, cell-based; conditions: Homo sapiens
Summary of the method: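 HUVECs seeded 4 × 10^4 per well on gelatin, treated 24 h; fixed 4% paraformaldehyde 10 min, permeabilized 0.1% Triton X-100 10 min, blocked 10% normal horse serum 1 h RT, anti-Ki-67 1 h, Cy3 secondary, DAPI nuclear stain; fluorescence microscopy.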

HUVEC [7] = assay: Downregulation of PECAM1 mRNA level in HUVEC at 20 uM after 48 hrs by qRT-PCR method relative to control; type: functional, Homo sapiens
HUVEC [8] = assay: Cytotoxicity against HUVEC assessed as cell death at 20 uM after 24 hrs by YOYO-1 Iodide staining based fluorescence assay; conditions: human
HUVEC [9] = assay: Downregulation of PECAM1 mRNA level in HUVEC at 20 uM after 24 hrs by qRT-PCR method relative to control; type: functional, Homo sapiens
HUVEC [10] = assay: Antiinvasive activity in HUVEC assessed as inhibition of VEGF-induced cell invasion at 20 uM measured every 3 hrs for 24 hrs relative to control; type: functional, Homo sapiens; set-up: scale not given: the % may be the effect or the level left
Summary of the method: (§1)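 Wound made in HUVEC monolayer (1 × 10^5 cells/well, grown overnight) with pin wounding device, washed with PBS; growth-factor-reduced basement membrane matrix overlaid on wound, compound-containing medium added. Tip cells at invasive front counted after 24 and 48 h of treatment versus control, live-cell imaging.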

HUVEC [11] = assay: Antimigratory activity against VEGF-stimulated HUVEC at 20 uM after 24 hrs by scratch wound-healing assay; type: functional, cell-based; conditions: Homo sapiens
Summary of the method: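 HUVECs plated at 1 × 10^5 cells/well, grown overnight, wounded with pin device, washed twice with PBS; medium with 10 ng/mL VEGF plus compound or DMSO added. Live-cell images every 3 h for 24 h; wound confluence (cell density in wound area, %) computed by imaging algorithm.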

HUVEC [12] = assay: Downregulation of VE-cadherin mRNA level in HUVEC at 20 uM after 48 hrs by qRT-PCR method relative to control; type: functional, Homo sapiens
HUVEC [13] = assay: Downregulation of PECAM1 expression in HUVEC at 20 uM after 24 to 48 hrs by Western blot method; type: functional, cell-based; conditions: Homo sapiens
HUVEC [14] = assay: Downregulation of VE-cadherin expression in HUVEC at 20 uM by Western blot method; type: functional, cell-based; conditions: Homo sapiens, TDE = time-dependent effect
Summary of the method: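 HUVEC lysates in RIPA buffer with protease inhibitors, separated on 4–12% SDS gradient gel, transferred to PVDF, probed with anti-VE-cadherin and anti-GAPDH, HRP secondary, ECL detection.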

HUVEC [15] = assay: Antiinvasive activity in HUVEC assessed as inhibition of VEGF-induced cell invasion at 20 uM measured every 3 hrs for 48 hrs relative to control; type: functional, Homo sapiens; set-up: scale not given: the % may be the effect or the level left; summary of the method: as §1

Structure (SMILES): CC(C)=CCC/C(C)=C/C[C@@]12OC(C)(C)[C@H](Cl)C[C@]1(Cl)C(=O)c1c(O)cc(O)cc1C2=O
- Activity (HUVEC [1]): 76%
- GI50 (HUVEC [2]): 27.6 µM
- IC50 (HUVEC [3]): 10 µM
- Activity [4]: Non-Toxic
- Activity (HUVEC [5]): Tde
- inhibition (HUVEC [6]): Active
- Activity (HUVEC [7]): 70%
- Activity (HUVEC [8]): Non-Toxic
- Activity (HUVEC [9]): 53%
- Activity (HUVEC [10]): 43%
- Activity (HUVEC [11]): Active
- Activity (HUVEC [12]): 94%
- Activity (HUVEC [13]): inactive
- Activity (HUVEC [14]): Tde
- Activity (HUVEC [15]): 52%
